Reference: ChEMBL document CHEMBL5154850, “A platform for the rapid synthesis of proteolysis targeting chimeras (Rapid-TAC) under miniaturized conditions” (Eur J Med Chem, 2022)
Calls of active or inactive are those of the source. The rule behind the calls is not given here.

Assays:
[1] = molecular target: T1, von Hippel-Lindau disease tumor suppressor/Androgen receptor (Homo sapiens, UniProt P10275+P40337); assay: PROTAC activity at VHL/AR in human LNCaP cells assessed as induction of AR degradation at 1 to 10 uM measured after 16 hrs by western blot analysis; assay type: cell-based; settings: dose 1-10 µM
Outline: (§1)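 LNCaP cells kept in RPMI with 10% FBS, 1% HEPES, 1% sodium pyruvate and 1% penicillin/streptomycin at 37 °C, 5% CO2, then exposed to PROTACs for 16 h. Lysis in RIPA buffer with protease inhibitors and 1 mM PMSF. BCA-equalized protein run on 7.5% SDS-PAGE, blocked in 5% milk/TBS-T, anti-AR primary overnight at 4 °C, β-actin loading control, HRP secondary 1 h, chemiluminescent imaging.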
Target sequence in this assay (P10275 whole entry, looked up): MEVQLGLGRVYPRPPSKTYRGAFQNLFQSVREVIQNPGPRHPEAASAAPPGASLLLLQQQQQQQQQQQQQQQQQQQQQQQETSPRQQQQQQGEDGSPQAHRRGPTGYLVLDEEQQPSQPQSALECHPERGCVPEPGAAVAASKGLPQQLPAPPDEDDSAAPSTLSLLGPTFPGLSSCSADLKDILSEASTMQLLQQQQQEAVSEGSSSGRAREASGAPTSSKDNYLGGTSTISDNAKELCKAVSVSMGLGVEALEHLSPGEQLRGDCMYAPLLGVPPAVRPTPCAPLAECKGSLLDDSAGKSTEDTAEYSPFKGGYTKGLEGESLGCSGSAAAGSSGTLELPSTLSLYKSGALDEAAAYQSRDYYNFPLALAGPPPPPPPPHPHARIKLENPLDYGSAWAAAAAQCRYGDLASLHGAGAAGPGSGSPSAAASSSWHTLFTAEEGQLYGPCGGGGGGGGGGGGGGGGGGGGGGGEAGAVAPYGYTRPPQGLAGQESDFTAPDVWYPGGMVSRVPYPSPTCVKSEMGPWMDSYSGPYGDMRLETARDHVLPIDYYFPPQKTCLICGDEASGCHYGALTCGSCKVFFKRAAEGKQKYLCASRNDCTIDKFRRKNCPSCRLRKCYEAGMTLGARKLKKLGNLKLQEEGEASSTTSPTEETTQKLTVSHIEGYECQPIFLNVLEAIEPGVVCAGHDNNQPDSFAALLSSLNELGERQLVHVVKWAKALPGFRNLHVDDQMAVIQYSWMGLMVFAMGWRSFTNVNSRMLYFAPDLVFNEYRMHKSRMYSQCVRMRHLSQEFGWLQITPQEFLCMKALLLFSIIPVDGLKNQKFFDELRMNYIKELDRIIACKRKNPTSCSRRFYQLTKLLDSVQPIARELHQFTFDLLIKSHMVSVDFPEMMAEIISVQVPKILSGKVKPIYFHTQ
Target sequence in this assay (P40337 whole entry, looked up): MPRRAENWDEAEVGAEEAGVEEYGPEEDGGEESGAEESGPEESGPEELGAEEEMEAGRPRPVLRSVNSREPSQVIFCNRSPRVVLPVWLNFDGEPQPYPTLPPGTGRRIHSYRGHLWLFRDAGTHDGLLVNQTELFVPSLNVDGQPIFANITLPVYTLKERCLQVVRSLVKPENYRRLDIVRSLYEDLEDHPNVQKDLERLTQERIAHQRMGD

[2] = molecular target: T1, von Hippel-Lindau disease tumor suppressor/Androgen receptor; assay: PROTAC activity at VHL/AR in human LNCaP cells assessed as induction of AR degradation at 0.01 to 1 uM measured after 16 hrs by western blot analysis; assay type: cell-based; settings: dose 0.1-10 µM, in the assay text read “0.1 to 10 uM” for “0.01 to 1 uM”; outline: as §1
Target sequence in this assay (P10275 whole entry, looked up): as the sequence (P10275 whole entry, looked up) above
Target sequence in this assay (P40337 whole entry, looked up): as the sequence (P40337 whole entry, looked up) above

[3] = molecular target: T2, von Hippel-Lindau disease tumor suppressor/Bromodomain-containing protein 4 (Homo sapiens, UniProt O60885+P40337); assay: PROTAC activity at VHL/BRD4 in human MV4-11 cells assessed as induction of BRD4 degradation at 1 uM measured after 24 hrs by western blot analysis; assay type: cell-based
T2 sequence (P40337 whole entry, looked up, other chains not shown): as the sequence (P40337 whole entry, looked up) above
Outline: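 MV-4-11 cells grown in IMDM with 10% FBS and 1% penicillin/streptomycin at 37 °C, 5% CO2. Library screen at 1 and 10 μM for 24 h; follow-up at 100, 30, 10 and 3 nM and dose response for 12 h. RIPA lysates, BCA-normalized, 7.5% SDS-PAGE, anti-BRD4 overnight at 4 °C, β-actin control, HRP-secondary chemiluminescence.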

[4] = molecular target: T1, von Hippel-Lindau disease tumor suppressor/Androgen receptor; assay: PROTAC activity at VHL/AR in human LNCaP cells assessed as induction of AR degradation at 1 uM measured after 16 hrs by western blot analysis relative to control; assay type: cell-based; outline: as §1
Target sequence in this assay (P10275 whole entry, looked up): as the sequence (P10275 whole entry, looked up) above
Target sequence in this assay (P40337 whole entry, looked up): as the sequence (P40337 whole entry, looked up) above

[5] = molecular target: T1, von Hippel-Lindau disease tumor suppressor/Androgen receptor; assay: PROTAC activity at VHL/AR in human LNCaP cells assessed as induction of AR degradation at 10 uM measured after 16 hrs by western blot analysis relative to control; assay type: cell-based; outline: as §1
Target sequence in this assay (P10275 whole entry, looked up): as the sequence (P10275 whole entry, looked up) above
Target sequence in this assay (P40337 whole entry, looked up): as the sequence (P40337 whole entry, looked up) above

[6] = molecular target: T1, von Hippel-Lindau disease tumor suppressor/Androgen receptor; assay: PROTAC activity at VHL/AR in human LNCaP cells assessed as reduction in AR level at 100 nM measured after 6 hrs by western blot analysis; assay type: cell-based
Outline: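 AR time-course blot in LNCaP cells (RPMI, 10% FBS, 37 °C, 5% CO2) with degrader at 100 nM over varied exposure times. Lysates in RIPA with protease inhibitors, equal protein by BCA, 7.5% SDS-PAGE, anti-AR overnight at 4 °C, β-actin loading reference, HRP detection.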
Target sequence in this assay (P10275 whole entry, looked up): as the sequence (P10275 whole entry, looked up) above
Target sequence in this assay (P40337 whole entry, looked up): as the sequence (P40337 whole entry, looked up) above

[7] = molecular target: T1, von Hippel-Lindau disease tumor suppressor/Androgen receptor; assay: PROTAC activity at VHL/AR in human LNCaP cells assessed as induction of AR degradation measured after 16 hrs by western blot analysis; assay type: cell-based; outline: as §1
Target sequence in this assay (P10275 whole entry): as the sequence (P10275 whole entry, looked up) above
Target sequence in this assay (P40337 whole entry): as the sequence (P40337 whole entry, looked up) above

[8] = molecular target: T2, von Hippel-Lindau disease tumor suppressor/Bromodomain-containing protein 4; assay: PROTAC activity at VHL/BRD4 in human MV4-11 cells assessed as induction of BRD4 degradation measured after 12 hrs by western blot analysis
[9] = molecular target: T2, von Hippel-Lindau disease tumor suppressor/Bromodomain-containing protein 4; assay: PROTAC activity at VHL/BRD4 in human MV4-11 cells assessed as induction of BRD4 degradation at 3 to 100 nM measured after 12 hrs by western blot analysis; settings: dose 3-100 nM

| Activity [1] | SMILES | other results |
| --- | --- | --- |
| Active | CC1(C)[C@H](NC(=O)c2ccc3c(c2)CN(C2CCC(=O)NC2=O)C3=O)C(C)(C)[C@H]1Oc1ccc(C#N)c(Cl)c1 (some centres not stated) |  |
|  | Cc1ncsc1-c1ccc(CNC(=O)[C@@H]2C[C@@H](O)CN2C(=O)[C@@H](NC(=O)CCCCCCCNC(=O)c2ccc(C(=O)N[C@H]3C(C)(C)[C@H](Oc4ccc(C#N)c(Cl)c4)C3(C)C)cc2)C(C)(C)C)cc1 | Activity [2]: Active |
| Active | Cc1ncsc1-c1ccc(CNC(=O)[C@@H]2C[C@@H](O)CN2C(=O)[C@@H](NC(=O)COCCOCCOCCN2Cc3cc(C(=O)N[C@H]4C(C)(C)[C@H](Oc5ccc(C#N)c(Cl)c5)C4(C)C)ccc3C2=O)C(C)(C)C)cc1 |  |
| Active | Cc1ncsc1-c1ccc(CNC(=O)[C@@H]2C[C@@H](O)CN2C(=O)[C@@H](NC(=O)CCCCCCCCN2Cc3cc(C(=O)N[C@H]4C(C)(C)[C@H](Oc5ccc(C#N)c(Cl)c5)C4(C)C)ccc3C2=O)C(C)(C)C)cc1 |  |
|  | Cc1ncsc1-c1ccc(CNC(=O)[C@@H]2C[C@@H](O)CN2C(=O)[C@@H](NC(=O)CCCCN2Cc3ccc(NC(=O)C[C@@H]4N=C(c5ccc(Cl)cc5)c5c(sc(C)c5C)-n5c(C)nnc54)cc3C2=O)C(C)(C)C)cc1 | Activity [3]: Active |
| Active | Cc1ncsc1-c1ccc(CNC(=O)[C@@H]2C[C@@H](O)CN2C(=O)[C@@H](NC(=O)CCN2Cc3cc(C(=O)N[C@H]4C(C)(C)[C@H](Oc5ccc(C#N)c(Cl)c5)C4(C)C)ccc3C2=O)C(C)(C)C)cc1 |  |
| Active | Cc1ncsc1-c1ccc(CNC(=O)[C@@H]2C[C@@H](O)CN2C(=O)[C@@H](NC(=O)COCCN2Cc3cc(C(=O)N[C@H]4C(C)(C)[C@H](Oc5ccc(C#N)c(Cl)c5)C4(C)C)ccc3C2=O)C(C)(C)C)cc1 |  |
| Active | Cc1ncsc1-c1ccc(CNC(=O)[C@@H]2C[C@@H](O)CN2C(=O)[C@@H](NC(=O)CCCCCN2Cc3cc(C(=O)N[C@H]4C(C)(C)[C@H](Oc5ccc(C#N)c(Cl)c5)C4(C)C)ccc3C2=O)C(C)(C)C)cc1 |  |
| Active | Cc1ncsc1-c1ccc(CNC(=O)[C@@H]2C[C@@H](O)CN2C(=O)[C@@H](NC(=O)COCCOCCN2Cc3cc(C(=O)N[C@H]4C(C)(C)[C@H](Oc5ccc(C#N)c(Cl)c5)C4(C)C)ccc3C2=O)C(C)(C)C)cc1 |  |
| Active | Cc1ncsc1-c1ccc(CNC(=O)[C@@H]2C[C@@H](O)CN2C(=O)[C@@H](NC(=O)COCCOCCOCCOCCN2Cc3cc(C(=O)N[C@H]4C(C)(C)[C@H](Oc5ccc(C#N)c(Cl)c5)C4(C)C)ccc3C2=O)C(C)(C)C)cc1 |  |
|  | Cc1ncsc1-c1ccc(CNC(=O)[C@@H]2C[C@@H](O)CN2C(=O)[C@@H](NC(=O)CCCCCCCN2Cc3cc(C(=O)N[C@H]4C(C)(C)[C@H](Oc5ccc(C#N)c(Cl)c5)C4(C)C)ccc3C2=O)C(C)(C)C)cc1 | Activity [2]: Active |
| Active | Cc1ncsc1-c1ccc(CNC(=O)[C@@H]2C[C@@H](O)CN2C(=O)[C@@H](NC(=O)CCCCCCCN2Cc3ccc(C(=O)N[C@H]4C(C)(C)[C@H](Oc5ccc(C#N)c(Cl)c5)C4(C)C)cc3C2=O)C(C)(C)C)cc1 | Activity [4]: 73%; Activity [5]: 40%; Activity [2]: Active; Activity [6]: Active; DC50 [7]: 41.9 nM |
| Active | Cc1ncsc1-c1ccc(CNC(=O)[C@@H]2C[C@@H](O)CN2C(=O)[C@@H](NC(=O)CCCCCCN2Cc3cc(C(=O)N[C@H]4C(C)(C)[C@H](Oc5ccc(C#N)c(Cl)c5)C4(C)C)ccc3C2=O)C(C)(C)C)cc1 |  |
| Active | Cc1ncsc1-c1ccc(CNC(=O)[C@@H]2C[C@@H](O)CN2C(=O)[C@@H](NC(=O)CCCCN2Cc3cc(C(=O)N[C@H]4C(C)(C)[C@H](Oc5ccc(C#N)c(Cl)c5)C4(C)C)ccc3C2=O)C(C)(C)C)cc1 |  |
|  | Cc1ncsc1-c1ccc(CNC(=O)[C@@H]2C[C@@H](O)CN2C(=O)[C@@H](NC(=O)CCCCN2Cc3cc(NC(=O)C[C@@H]4N=C(c5ccc(Cl)cc5)c5c(sc(C)c5C)-n5c(C)nnc54)ccc3C2=O)C(C)(C)C)cc1 | DC50 [8]: 8.9 nM; Activity [9]: Active |
| Active | Cc1ncsc1-c1ccc(CNC(=O)[C@@H]2C[C@@H](O)CN2C(=O)[C@@H](NC(=O)CCCCCCCCCCN2Cc3cc(C(=O)N[C@H]4C(C)(C)[C@H](Oc5ccc(C#N)c(Cl)c5)C4(C)C)ccc3C2=O)C(C)(C)C)cc1 |  |
